Activity calls are given as the source filed them. No cut-off for these calls is given here.
Key:
HGC-27 [1] = assay: Antiproliferative activity against human HGC27 cells after 72 hrs by MTT assay; type: functional, cell-based; conditions: HGC-27, 72 h
Procedure, shortened: (§1)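 Cells in exponential growth plated at 3,000 per well, left 24 h, then medium replaced with fresh medium carrying a range of compound concentrations; 72 h exposure, MTT read at 570 nm.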

MCF7 = assay: Antiproliferative activity against human MCF7 cells after 72 hrs by MTT assay; type: functional, cell-based; conditions: MCF7, 72 h; procedure, shortened: as §1
ECa-109 cell line = assay: Antiproliferative activity against human EC109 cells after 72 hrs by MTT assay; type: functional, cell-based; conditions: ECa-109, 72 h; procedure, shortened: as §1
MGC-803 = assay: Antiproliferative activity against human MGC803 cells after 72 hrs by MTT assay; type: functional, cell-based; conditions: MGC-803, 72 h; procedure, shortened: as §1
GES1 = assay: Cytotoxicity against human GES-1 cells assessed as reduction in cell viability after 72 hrs by MTT assay; type: cell-based; conditions: GES1, 72 h
Procedure, shortened: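 Normal human gastric epithelial cells in exponential growth seeded at 3,000 cells/well, allowed 24 h, then medium replaced with fresh medium containing a range of compound concentrations. Exposure 72 h, then MTT, viability read at 570 nm.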

HGC-27 [2] = assay: Antimigratory activity in human HGC27 cells after 48 hrs by wound healing assay; type: functional, cell-based
Procedure, shortened: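 HGC-27 grown in 24-well plates, monolayer scratched with a 10 µL pipette tip, then exposed to compound at several concentrations. Wound closure photographed by inverted microscope after the incubation times stated.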

HGC-27 [3] = assay: Induction of apoptosis in human HGC27 cells assessed as formation of apoptotic bodies at 2 to 5 uM after 24 hrs by Hoechst 33258 staining-based fluorescence microscopy; type: functional, cell-based
Procedure, shortened: (§2)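 HGC-27 at 2×10⁵/well attached overnight, exposed to compound at several concentrations for 24 h, then stained with Hoechst 33258 for 30 min in the dark. Morphology scored by fluorescence microscopy.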

HGC-27 [4] = assay: Induction of apoptosis in human HGC27 cells after 24 hrs by Annexin-V-FITC/propidium iodide-double staining based flow cytometry; type: functional, cell-based
HGC-27 [5] = assay: Induction of apoptosis in human HGC27 cells assessed as apoptotic cells at 2 uM after 24 hrs by Annexin-V-FITC/propidium iodide-double staining based flow cytometry (reference value: 1.8%); type: functional
HGC-27 [6] = assay: Induction of apoptosis in human HGC27 cells assessed as increase in Bax expression after 24 hrs by Western blot analysis; type: functional, cell-based
Procedure, shortened: (§3)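 HGC-27 exposed to compound at several concentrations for 24 h, lysed in RIPA with protease inhibitors for 30 min, spun at 12,000 rpm for 10 min at 4 °C. Protein measured by BCA, run on SDS-PAGE, transferred to nitrocellulose. Blocked with 5% skim milk for 2 h, primary antibodies overnight at 4 °C, secondary 1:5000 for 2 h, ECL detection.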

HGC-27 [7] = assay: Inhibition of colony formation in human HGC27 cells at 4 uM after 9 days by crystal violet staining based assay; type: functional; conditions: HGC-27, 216 h
Procedure, shortened: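 HGC-27 seeded at 1000 cells/well, 24 h, then fresh medium with compound for 9 days. PBS washes, 4% paraformaldehyde fixation, 0.1% crystal violet stain. Colonies (>10 cells) counted from images. Inhibition rate = (1 − treated count/control count) × 100%. Triplicate.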

HGC-27 [8] = assay: Induction of apoptosis in human HGC27 cells assessed as chromatin shrinkage at 2 to 5 uM after 24 hrs by Hoechst 33258 staining-based fluorescence microscopy; type: functional, cell-based; procedure, shortened: as §2
HGC-27 [9] = assay: Induction of apoptosis in human HGC27 cells assessed as apoptotic cells at 5 uM after 24 hrs by Annexin-V-FITC/propidium iodide-double staining based flow cytometry (reference value: 1.8%); type: functional
[10] = Selectivity index, ratio of IC50 for human GES-1 cells to IC50 for human HGC27 cells; type: toxicity; conditions: GES-1 cells and HGC27 cells, read-out: Ratio IC50
Procedure, shortened: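 GES-1 normal gastric epithelial cells and HGC-27 tested by the same MTT protocol (3,000 cells/well, 24 h attachment, 72 h exposure, 570 nm). SI calculated as IC50(GES-1)/IC50(HGC-27). IC50s are means ± SD of three independent experiments.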

HGC-27 [11] = assay: Induction of apoptosis in human HGC27 cells assessed as increase in cleaved caspase 3 expression after 24 hrs by Western blot analysis; type: functional, cell-based; procedure, shortened: as §3
HGC-27 [12] = assay: Induction of apoptosis in human HGC27 cells assessed as apoptotic cells at 1 uM after 24 hrs by Annexin-V-FITC/propidium iodide-double staining based flow cytometry (reference value: 1.8%); type: functional
HGC-27 [13] = assay: Induction of apoptosis in human HGC27 cells assessed as cell rounding at 2 to 5 uM after 24 hrs by Hoechst 33258 staining-based fluorescence microscopy; type: functional; procedure, shortened: as §2
HGC-27 [14] = assay: Induction of apoptosis in human HGC27 cells assessed as decrease in Bcl2 expression up to 5 uM after 24 hrs by Western blot analysis; type: functional, cell-based; procedure, shortened: as §3
HGC-27 [15] = assay: Induction of apoptosis in human HGC27 cells assessed as increase in cleaved caspase 9 expression after 24 hrs by Western blot analysis; type: functional, cell-based; procedure, shortened: as §3

SMILES | IC50 (HGC-27 [1]) [µM] | IC50 (MCF7) [µM] | IC50 (ECa-109 cell line) [µM] | IC50 (MGC-803) [µM] | further results
CCCSc1nc(Sc2nccn2C)c2nc(Nc3ccccc3)sc2n1 | 4.03 | > 64 | > 64 | 30 | 
CCCSc1nc(Sc2ccc(C)cc2)c2nc(Nc3cc(OC)c(OC)c(OC)c3)sc2n1 | 6.03 | > 64 | 23.9 | > 64 | 
O=c1[nH]cc(F)c(=O)[nH]1 [FLUOROURACIL] | 11 | 7.21 | 5.01 |  | IC50 (GES1): 8.59 µM
CCCSc1nc(Sc2nc3ccccc3s2)c2nc(Nc3ccccc3)sc2n1 | 12.2 | > 64 | 24.3 | 14.2 | 
CCCSc1nc(Sc2ncccn2)c2nc(Nc3ccccc3)sc2n1 | 9.55 | 13.2 | 49.6 | 9.82 | 
CCCSc1nc(Sc2nnnn2CCN(C)C)c2nc(Nc3ccccc3)sc2n1 | 6.51 | 14.5 | > 64 | 18.5 | 
Cc1ccc(Sc2nc(SCc3ccccc3)nc3sc(Nc4ccccc4)nc23)cc1 | 1.22 | 8.55 | 2.69 | 12.2 | Activity (HGC-27 [2]): Dose-dependent effect; Activity (HGC-27 [3]): Active; Activity (HGC-27 [4]): Dose-dependent effect; Activity (HGC-27 [5]): 31.8%; Activity (HGC-27 [6]): Dose-dependent effect; inhibition at 4 µM (HGC-27 [7]): 79%; Activity (HGC-27 [8]): Active; Activity (HGC-27 [9]): 67.9%; selectivity ratio [10]: 24.1; IC50 (GES1): 29.4 µM; Activity (HGC-27 [11]): Dose-dependent effect; Activity (HGC-27 [12]): 10.01%; Activity (HGC-27 [13]): Active; Activity (HGC-27 [14]): Active; Activity (HGC-27 [15]): Dose-dependent effect
CCCSc1nc(Sc2nccs2)c2nc(Nc3ccccc3)sc2n1 | 2.21 | > 64 | > 64 | 23.4 | 
CCCSc1nc(Sc2ccc(C)cc2)c2nc(Nc3cccc4ccccc34)sc2n1 | > 64 | > 64 | > 64 | 46.2 | 
CCCSc1nc(Sc2nncs2)c2nc(Nc3ccccc3)sc2n1 | 5.07 | 8.55 | > 64 | 10.7 | 
CCCSc1nc(Sc2nncs2)c2nc(Nc3ccccn3)sc2n1 | 18.2 | 11.6 | > 64 | 10.2 | 
CCCSc1nc(Sc2ncccn2)c2nc(Nc3ccccn3)sc2n1 | 12.2 | > 64 | > 64 | 11.2 | 
CCCSc1nc(Sc2nncs2)c2nc(Nc3cccc4ccccc34)sc2n1 | 22.7 | > 64 | > 64 | > 64 | 
CCCSc1nc(Sc2ccc(C)cc2)c2nc(Nc3ccccc3)sc2n1 | 4.65 | > 64 | 25 | 4.73 | 
CCCSc1nc(Sc2ccc(C)cc2)c2nc(Nc3ccccn3)sc2n1 | 7.28 | 34.2 | > 64 | > 64 | 
c1ccc(CSc2nc(Sc3nncs3)c3nc(Nc4ccccc4)sc3n2)cc1 | 18.9 | 38.7 | 10.6 | > 64 | 
CCCSc1nc(Sc2ccc(Cl)cc2)c2nc(Nc3ccccc3)sc2n1 | 8.87 | 44.2 | 19.6 | 9.33 | 
CCCSc1nc(Sc2nnc(N)s2)c2nc(Nc3ccccc3)sc2n1 | > 64 | > 64 | > 64 | 12.8 | 
